According to ChEMBL document CHEMBL1255494, “In vivo comparison of the pharmacodynamic targets for echinocandin drugs against Candida species” (Antimicrob Agents Chemother, 2010):
Converted amounts (≈) assume the structure as drawn. *1 amine or outer side, *2 acyl side, *3 side chain or, on linkers, in order; H or OH if unused. Where a SMILES comes first, the peptide text is derived from it. Bridges are numbered along the chain shown (N, C = ends). [ ]: non-standard residue; d: D form. The star is where a group is joined. pTerphenylCO(4''-OnC5H11) = CCCCCOc1ccc(-c2ccc(-c3ccc(C(=O)*)cc3)cc2)cc1; Orn(4R-OH,5R-OH) = O=C([C@H](C[C@@H](O)[C@@H](O)N[*:3])N[*:1])[*:2]; hTyr(3S-OH,4S-OH) = N[C@H](C(=O)O)[C@H](O)[C@@H](O)c1ccc(O)cc1; Pro(3S-OH,4S-Me) = C[C@H]1CN[C@H](C(=O)O)[C@H]1O; Hyp = O=C(O)[C@@H]1C[C@@H](O)CN1

What was measured:
Candida parapsilosis [1] = assay: Antifungal activity against Candida parapsilosis 20423.078 after 24 hrs; format: functional; details: Lodderomyces parapsilosis, 20423.078, 24 h
In short: (§1)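 MICs by CLSI M27-A3 broth dilution in RPMI 1640, inoculum 0.5 × 10³ to 2.5 × 10³ cells/ml, 35°C. Read visually at 24 h as the lowest concentration giving ≥50% growth reduction versus control. Run on three occasions in duplicate and reported as the mean. C. krusei ATCC 6258 and C. parapsilosis ATCC 22019 served as QC strains.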

Nakaseomyces glabratus [2] = assay: Antifungal activity against Candida glabrata 32930 after 24 hrs; format: functional; details: Nakaseomyces glabratus, 32930, 24 h
In short: (§2)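 Broth microdilution per CLSI M27-A3 in RPMI 1640; inoculum 0.5 × 10³ to 2.5 × 10³ cells/ml, 35°C. […] Three separate occasions in duplicate, mean reported; C. krusei ATCC 6258 and C. parapsilosis ATCC 22019 as daily QC.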

[3] = Ratio of fAUC (0 to 24 hrs) in Candida albicans infected neutropenic ICR Swiss mouse to MIC for Candida albicans at static dose after 24 hrs; format: functional
Candida parapsilosis [4] = assay: Antifungal activity against Candida parapsilosis 20385.079 after 24 hrs; format: functional; details: Lodderomyces parapsilosis, 20385.079, 24 h; in short: as §1
Nakaseomyces glabratus [5] = assay: Antifungal activity against Candida glabrata 513 after 24 hrs; format: functional; details: Nakaseomyces glabratus, 513, 24 h; in short: as §2
Nakaseomyces glabratus [6] = assay: Antifungal activity against Candida glabrata 34341 after 24 hrs; format: functional; details: Nakaseomyces glabratus, 34341, 24 h; in short: as §1
Candida parapsilosis [7] = assay: Antifungal activity against Candida parapsilosis 20477.048 after 24 hrs; format: functional; details: Lodderomyces parapsilosis, 20477.048, 24 h; in short: as §1
Nakaseomyces glabratus [8] = assay: Fungistatic activity against Candida glabrata infected in neutropenic ICR Swiss mouse after 24 hrs; format: functional
In short: (§3)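 Female ICR Swiss mice, neutropenic via cyclophosphamide s.c. (150 mg/kg day −4, 100 mg/kg day −1 and day +2), infected by tail-vein injection of clinical isolates 2 h before therapy. Intraperitoneal dosing every 24 h for 4 days, 4–6 dose levels from 0.078 to 160 mg/kg, 3 mice per regimen. Kidney CFU counted at 96 h. Sigmoid dose-effect fit gives static dose and 1 log kill dose relative to burden at start of therapy.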

[9] = Ratio of fAUC (0 to 24 hrs) in Candida parapsilosis infected neutropenic ICR Swiss mouse to MIC for Candida parapsilosis at static dose after 24 hrs; format: functional
Candida parapsilosis [10] = assay: Antifungal activity against Candida parapsilosis infected in ICR Swiss mouse assessed log reduction in bacterial count […]; format: functional; in short: as §3
Mus musculus = assay: Protein binding in Candida albicans infected neutropenic ICR Swiss mouse at 80 mg/kg, ip; format: ADME, organism-based; set-up: dose 80 mg/kg, route intraperitoneal; details: in vivo
Candida parapsilosis [11] = assay: Antifungal activity against Candida parapsilosis 20511.092 after 24 hrs; format: functional; details: Lodderomyces parapsilosis, 20511.092, 24 h; in short: as §1
Candida albicans [12] = assay: Antifungal activity against Candida albicans K1 after 24 hrs; format: functional; details: K1, 24 h; in short: as §2
[13] = Ratio of fAUC (0 to 24 hrs) in Candida albicans infected neutropenic ICR Swiss mouse to MIC for Candida albicans at 1 log kill dose after 24 hrs; format: functional
[14] = AUC (0 to 24 hrs) in Candida albicans infected neutropenic ICR Swiss mouse at 20 mg/kg, ip; format: ADME, organism-based; set-up: time < 24 hr, dose 20 mg/kg, route intraperitoneal; details: plasma
In short: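 Neutropenic female ICR Swiss mice (cyclophosphamide sc at 150 mg/kg on day −4, 100 mg/kg on day −1 and day +2) infected iv via tail vein with Candida; single ip doses of 5, 20 or 80 mg/kg. Serum drawn from 3 mice per time point at eight time points and assayed by microbiologic assay (C. albicans K1) or […]. Noncompartmental analysis; AUC by trapezoidal rule.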

Candida parapsilosis [15] = assay: Antifungal activity against Candida parapsilosis 20450.096 after 24 hrs; format: functional; details: Lodderomyces parapsilosis, 20450.096, 24 h; in short: as §1
[16] = Ratio of AUC (0 to 24 hrs) in Candida glabrata infected neutropenic ICR Swiss mouse to MIC for Candida glabrata at 1 log kill dose after 24 hrs; format: functional
In short: (§4)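 Neutropenic mice were infected iv and treated 2 h later. Four to six ip dose levels (0.078–160 mg/kg) were given every 24 h for 4 days, 3 mice per regimen. Kidney CFU were counted at 96 h. A sigmoid dose-effect model gave the static and 1-log-kill doses relative to burden at therapy start.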

Candida parapsilosis [17] = assay: Antifungal activity against Candida parapsilosis 20562.03 after 24 hrs; format: functional; details: Lodderomyces parapsilosis, 20562.03, 24 h; in short: as §1
Candida parapsilosis [18] = assay: Antifungal activity against Candida parapsilosis 20477.078 after 24 hrs; format: functional; details: Lodderomyces parapsilosis, 20477.078, 24 h; in short: as §1
[19] = Ratio of AUC (0 to 24 hrs) in Candida albicans infected neutropenic ICR Swiss mouse to MIC for Candida albicans at 1 log kill dose after 24 hrs; format: functional; in short: as §4
[20] = Ratio of AUC (0 to 24 hrs) in Candida parapsilosis infected neutropenic ICR Swiss mouse to MIC for Candida parapsilosis at static dose after 24 hrs; format: functional; in short: as §4
[21] = Ratio of AUC (0 to 24 hrs) in Candida albicans infected neutropenic ICR Swiss mouse to MIC for Candida albicans at static dose after 24 hrs; format: functional; in short: as §4
Nakaseomyces glabratus [22] = assay: Antifungal activity against Candida glabrata infected in neutropenic ICR Swiss mouse assessed log reduction in bacterial count […]; format: functional; in short: as §3
Nakaseomyces glabratus [23] = assay: Antifungal activity against Candida glabrata 33616 after 24 hrs; format: functional; details: Nakaseomyces glabratus, 33616, 24 h; in short: as §1
Candida parapsilosis [24] = assay: Fungistatic activity against Candida parapsilosis infected in neutropenic ICR Swiss mouse after 24 hrs; format: functional; in short: as §3
Candida albicans [25] = assay: Antifungal activity against Candida albicans 98-210 after 24 hrs; format: functional; details: 98-210, 24 h; in short: as §2
Candida albicans [26] = assay: Antifungal activity against Candida albicans 98-17 after 24 hrs; format: functional; details: 98-17, 24 h; in short: as §1
[27] = Ratio of AUC (0 to 24 hrs) in Candida parapsilosis infected neutropenic ICR Swiss mouse to MIC for Candida parapsilosis at 1 log kill dose after 24 hrs; format: functional; in short: as §4
Candida parapsilosis [28] = assay: Antifungal activity against Candida parapsilosis 20553.009 after 24 hrs; format: functional; details: Lodderomyces parapsilosis, 20553.009, 24 h; in short: as §1
Candida parapsilosis [29] = assay: Antifungal activity against Candida parapsilosis 20489.085 after 24 hrs; format: functional; details: Lodderomyces parapsilosis, 20489.085, 24 h; in short: as §2
Candida orthopsilosis = assay: Antifungal activity against Candida orthopsilosis 20577.055 after 24 hrs; format: functional; details: Lodderomyces orthopsilosis, 20577.055, 24 h; in short: as §1
[30] = Ratio of AUC (0 to 24 hrs) in Candida glabrata infected neutropenic ICR Swiss mouse to MIC for Candida glabrata at static dose after 24 hrs; format: functional; in short: as §4
Nakaseomyces glabratus [31] = assay: Antifungal activity against Candida glabrata infected in ICR Swiss mouse; format: functional; in short: as §3
Nakaseomyces glabratus [32] = assay: Antifungal activity against Candida glabrata 33609 after 24 hrs; format: functional; details: Nakaseomyces glabratus, 33609, 24 h; in short: as §2
Nakaseomyces glabratus [33] = assay: Antifungal activity against Candida glabrata 5592 after 24 hrs; format: functional; details: Nakaseomyces glabratus, 5592, 24 h; in short: as §2
Candida parapsilosis [34] = assay: Antifungal activity against Candida parapsilosis 20435.057 after 24 hrs; format: functional; details: Lodderomyces parapsilosis, 20435.057, 24 h; in short: as §1
Candida albicans [35] = assay: Antifungal activity against Candida albicans infected in ICR Swiss mouse assessed as log reduction in bacterial count […]; format: functional; in short: as §3

## CCCCCOc1ccc(-c2ccc(-c3ccc(C(=O)N[C@H]4C[C@@H](O)[C@@H](O)NC(=O)[C@@H]5[C@@H](O)[C@@H](C)CN5C(=O)[C@H]([C@@H](C)O)NC(=O)[C@H]([C@H](O)[C@@H](O)c5ccc(O)cc5)NC(=O)[C@@H]5C[C@@H](O)CN5C(=O)[C@H]([C@@H](C)O)NC4=O)cc3)cc2)cc1 [ANIDULAFUNGIN] ({pTerphenylCO(4''-OnC5H11)}-[Orn(4R-OH,5R-OH)]T[Hyp][hTyr(3S-OH,4S-OH)]T[Pro(3S-OH,4S-Me)]; lactam 1-C)
Candida parapsilosis [1]
  MIC: 1 µg/mL (≈ 0.877 µM)
Nakaseomyces glabratus [2]
  MIC: 0.06 µg/mL (≈ 0.0526 µM)
[3]
  Ratio: 27.8
Candida parapsilosis [4]
  MIC: 1 µg/mL (≈ 0.877 µM)
Nakaseomyces glabratus [5]
  MIC: 0.06 µg/mL (≈ 0.0526 µM)
Nakaseomyces glabratus [6]
  MIC: 0.12 µg/mL (≈ 0.105 µM)
Candida parapsilosis [7]
  MIC: 2 µg/mL (≈ 1.75 µM)
Nakaseomyces glabratus [8]
  Activity: 21.1 mg/kg
[9]
  Ratio: 11.5
Candida parapsilosis [10]
  Activity: 47 mg/kg
Mus musculus
  Activity: 99%
Candida parapsilosis [11]
  MIC: 1 µg/mL (≈ 0.877 µM)
Candida albicans [12]
  MIC: 0.015 µg/mL (≈ 0.0132 µM)
[13]
  Ratio: 91
[14]
  AUC(0-t) at 24 h: 382 µg·h/mL
Candida parapsilosis [15]
  MIC: 1 µg/mL (≈ 0.877 µM)
[16]
  Ratio: 3188
Candida parapsilosis [17]
  MIC: 1 µg/mL (≈ 0.877 µM)
Candida parapsilosis [18]
  MIC: 2 µg/mL (≈ 1.75 µM)
[19]
  Ratio: 9125
[20]
  Ratio: 1154
[21]
  Ratio: 2782
Nakaseomyces glabratus [22]
  Activity: 39 mg/kg
Nakaseomyces glabratus [23]
  MIC: 1 µg/mL (≈ 0.877 µM)
Candida parapsilosis [24]
  Activity: 51 mg/kg
Candida albicans [25]
  MIC: 0.015 µg/mL (≈ 0.0132 µM)
Candida albicans [26]
  MIC: 0.03 µg/mL (≈ 0.0263 µM)
[27]
  Ratio: 2244
Candida parapsilosis [28]
  MIC: 2 µg/mL (≈ 1.75 µM)
Candida parapsilosis [29]
  MIC: 1 µg/mL (≈ 0.877 µM)
Candida orthopsilosis
  MIC: 0.5 µg/mL (≈ 0.438 µM)
[30]
  Ratio: 1366
Nakaseomyces glabratus [31]
  Emax: 6 log10 CFU/kidneys
Nakaseomyces glabratus [31]; Nakaseomyces glabratus
  ED50: 15.5 mg/kg
Nakaseomyces glabratus [32]
  MIC: 0.03 µg/mL (≈ 0.0263 µM)
Nakaseomyces glabratus [33]
  MIC: 0.06 µg/mL (≈ 0.0526 µM)
Candida parapsilosis [34]
  MIC: 1 µg/mL (≈ 0.877 µM)
Candida albicans [35]
  Activity: 4.25 mg/kg
